# Assay outcomes deposited in PubChem BioAssay by Johns Hopkins Ion Channel Center.
# KCNQ1 act: potentiators or activators of KCNQ1 channel, primary screen, cell-based, thallium flux, high-throughput. Potassium voltage-gated channel subfamily KQT member 1 (Homo sapiens), P51787. CHO-K1 KCNQ1, thallium flux FluxOR fluorescence; hits give high values. B-score at 10 µM. 310,000 compounds, 0.35% hits. AID 2648, 2010;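 active = fluorescence ratio B-score, a plate-corrected score, at least three library SD, with initial intensity B-score within 5 SD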
#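 assay system = KCNQ1-transfected CHO-K1 cells | medium = assay buffer with matched DMSO | probe or stimulus = depolarizing K+/Tl+ stimulus, K2SO4 and Tl2SO4 each 12.5 mM in 5x stock | dosing = single dose | incubation = dye 90 min, compound 20 min, room temperature | detection = kinetic FluxOR fluorescence, 10 s baseline plus 110 s post-stimulus | evaluation = ratio B score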
# KCNQ1 inh: inhibitors of human KCNQ1 channel, primary screen, cell-based, thallium flux, high-throughput | Potassium voltage-gated channel subfamily KQT member 1 (Homo sapiens), P51787 | CHO-K1 KCNQ1, FluxOR thallium flux fluorescence; hits give high values | B-score at 10 µM | AID 2642, 2010 | 310,000 compounds, 1.3% hits;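 active = compounds whose thallium flux B-score, printed positive for inhibition, exceeds three library SD while starting fluorescence stays within three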;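 note: channel opened by potassium depolarization with thallium stimulus after 20 min compound exposure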
# KCNK3 inh: human KCNK3 channel inhibitors, primary screen, CHO cells, FluxOR thallium flux, B-score; FluxOR fluorescence; hits give low values; B-score at 10 µM; 340,000 compounds, 0.84% hits; AID 602410, 2012;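 active = B-score under library mean minus 4 SD, starting fluorescence ratio at most library mean plus 5 SD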;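 note: more negative B-score means stronger inhibition of thallium flux through KCNK3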
# Target sequence (O14649 whole entry, looked up): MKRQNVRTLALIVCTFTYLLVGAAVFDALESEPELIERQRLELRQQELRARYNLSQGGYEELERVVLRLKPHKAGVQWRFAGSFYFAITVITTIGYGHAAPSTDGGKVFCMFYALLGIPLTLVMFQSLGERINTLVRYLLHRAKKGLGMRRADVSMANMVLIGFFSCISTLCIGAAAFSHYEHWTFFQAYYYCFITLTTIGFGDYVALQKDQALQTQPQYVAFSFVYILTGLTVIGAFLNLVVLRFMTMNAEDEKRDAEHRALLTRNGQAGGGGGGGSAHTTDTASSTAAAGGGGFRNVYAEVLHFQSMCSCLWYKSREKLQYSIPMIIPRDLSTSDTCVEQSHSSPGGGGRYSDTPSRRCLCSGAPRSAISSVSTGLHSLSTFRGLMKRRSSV
# KCNK9 inh: KCNK9 potassium channel inhibitors, primary screen, HEK293 cells, thallium flux | Potassium channel subfamily K member 9 (Homo sapiens), Q9NPC2 | FluxOR thallium flux fluorescence; hits give low values | B-score at 10 µM | 310,000 compounds, 1.2% hits | AID 488922, 2010;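 active = ratio B-score over 3 SD below the library mean, with starting fluorescence within 5 SD of its mean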;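 note: negative B-score means less thallium flux so channel inhibition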
# hERG rescue: hERG rescue from dofetilide block, primary screen, cell-based, CHO-hERG, FluxOR thallium flux, dofetilide IC70 | Voltage-gated inwardly rectifying potassium channel KCNH2 (Homo sapiens), Q12809 | dofetilide IC70 present | activation (rescue from dofetilide block), less the hit threshold, % at 10 µM | 310,000 compounds, 0.51% hits | AID 1511, 2009;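 active = activation above the mean of controls blocked by dofetilide plus 5 SD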;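 note: thallium influx through hERG after potassium depolarization seen as dye fluorescence rise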
# Kir21 block: inhibitors of mouse Kir2.1 inward-rectifier potassium channel | AID 1672, 2009 | Inward rectifier potassium channel 2 (Mus musculus), P35561 | B-score at 10 µM | 310,000 compounds, 0.85% hits | HEK293-Kir2.1, FluxOR thallium flux fluorescence; hits give low values;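 active = fluorescence ratio B-score at or below minus 3 SD of library scores, with starting-brightness B-score within 2 SD, cut at about -4.2 in these data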;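 note: channel flux triggered by added potassium and thallium sulfate stimulus; B-score of peak minus minimum fluorescence over baseline after thallium stimulus; more negative B-score means stronger Kir2.1 block with less thallium influx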
# The depositor's hits bear a star; i = inactive; . = no result given. Rows were chosen to be rich in hits. Some 3.7% of all compounds tested hit in one or more screens of this group.
SMILES,KCNQ1 act,KCNQ1 inh,KCNK3 inh,KCNK9 inh,hERG rescue,Kir21 block
CCOc1ccc(CNCCc2ccc(S(N)(=O)=O)cc2)cc1,i,i,i,i,-4,0.39
CCCC(C(=O)NC(C)(C)C)N(Cc1ccccc1Cl)C(=O)c1snc(C(N)=O)c1N (stereo unspecified),i,7*,i,i,-12,-1.6
CC(C)(C)c1ccc(-c2cc(C(=O)NNC(=O)Nc3ccccc3)c3ccccc3n2)cc1,i,i,-10*,i,-6,0.62
O=C(CSc1nnc(SCc2cccc3ccccc23)s1)c1ccc2c(c1)OCO2,8*,i,i,i,-8,-0.52
Cc1cc(C)n(-c2ccc(NC(=O)C3CCCCN3C(=O)c3ccoc3C)cc2)n1 (stereo unspecified),i,i,i,i,-6,0.06
CCN(CC)S(=O)(=O)c1ccc(N2CCOCC2)c(NC(=O)c2ccc(=O)[nH]c2)c1,.,.,i,.,.,.
CC(=O)N1CCN(c2ccccc2NC(=O)COc2ccccc2C)CC1,i,i,i,i,-5,-0.82
COc1ccccc1NCCC(=O)OCC(=O)NC1CCCCCC1,i,i,i,i,-4,-7.7*
S=c1[nH]nc(COc2ccccc2)n1/N=C/c1ccc(Cl)c(Cl)c1,i,i,i,i,-7,-1.3
CCOc1ccc2nc(/N=C/c3c(C)[nH]n(-c4ccccc4)c3=O)sc2c1,55*,i,i,i,58*,-0.04
COc1ccc(NC(=S)NCc2ccco2)cc1,i,i,i,i,0,0.65
Cc1sc2nc(SCC(=O)N(C)Cc3ccccc3)n(-c3ccccc3)c(=O)c2c1C,i,i,-8.7*,i,-10,0.3
CCCCC1C(=O)N(c2ccccc2)N(c2ccc(O)cc2)C1=O (stereo unspecified),.,.,-10*,.,.,.
COc1ccc(NC(=S)N/N=C/c2cccn2Cc2ccc(F)cc2Cl)cc1,i,i,i,i,-5,0.93
CCOc1cc(/C=C2\COc3ccccc3C2=O)ccc1OCC(=O)N(C)C,i,i,i,i,-12,-4.3*
COc1ccc(NC(=O)Nc2cccc3c2O[C@H](CN(C)S(=O)(=O)c2cn(C)cn2)[C@@H](C)CN([C@H](C)CO)C3=O)cc1,.,.,i,.,.,.
O=C(Nc1nc(-c2cccc([N+](=O)[O-])c2)cs1)C(c1ccccc1)c1ccccc1,i,11*,i,i,-10,0.34
CCOc1cc(C(c2c(C)[nH][nH]c2=O)c2c(C)[nH][nH]c2=O)ccc1OCc1ccc([N+](=O)[O-])cc1,i,i,i,i,-6,-5.7*
O=C(CSCc1cc(=O)n2nc(C3CC3)sc2n1)Nc1ccccc1Cl,i,i,i,i,-7,-3.1
O=C(NCCNCc1ccc(F)cc1)c1ccco1,i,i,i,i,-4,-1.4
COc1ccc(NC(=O)C2CCN(S(C)(=O)=O)CC2)cc1,i,i,i,i,-9,-0.02
CCC(C)Sc1cccc(-c2nc3cc(C)ccn3c2NCc2ccccc2)c1 (stereo unspecified),i,8*,i,i,-5,-1.4
O=C(c1cccc(S(=O)(=O)N2CCCc3ccccc32)c1)N1CCN(c2ccccc2)CC1,.,.,-9.5*,.,.,.
CCOc1ccc(NC(=O)c2ccc(N)cc2)cc1,11*,i,i,i,-1,0.88
CCOc1ccccc1Cn1c(=O)oc2ccc(C)cc21,.,.,i,.,.,.
SMILES,KCNQ1 act,KCNQ1 inh,KCNK3 inh,KCNK9 inh,hERG rescue,Kir21 block
OC1(c2ccc(Cl)cc2)CCN(Cc2c[nH]c3ccccc23)CC1,i,i,i,i,-10,-6.8*
CCOC(=O)C1CCN(S(=O)(=O)c2ccc(C)cc2)CC1,i,i,i,i,-4,-0.05
Cc1cc(Oc2ccc(C)c(Cl)c2)nc(SCC(=O)c2ccccc2)n1,i,i,i,-7.2*,-2,-2.4
COc1cc(C2NC(=O)NC(C)=C2C(=O)OCC2CCCCC2)ccc1O (stereo unspecified),i,i,i,i,7.1*,1.7
CCOC(=O)C1=C(C)N(c2ccc(OC)cc2)C(=O)/C1=C\c1ccc(O)c(OCC)c1,i,6*,i,i,-14,-0.38
CC(Sc1ccc(Cl)cc1)C(=O)NNC(=O)c1ccccc1O (stereo unspecified),i,6*,i,i,-13,1.9
CC1CCCCN1c1nc(-c2ccncc2)nc2ccccc12 (stereo unspecified),i,i,i,i,-11,-1.4
CC1=C(C)C(=O)C(CCCCC#CCCCC#CCO)=C(C)C1=O,i,i,-14*,i,-17,-1.4
COC(=O)C1=C(C)N(Cc2ccccc2)C(=NCc2cccc(C(F)(F)F)c2)N[C@H]1c1cccc(C(F)(F)F)c1,.,.,i,.,.,.
COC(=O)Cc1c(C)c2ccc(OCC(=O)N(C)C3CCS(=O)(=O)C3)cc2oc1=O (stereo unspecified),i,i,i,i,-4,0.56
COc1cc(OC)c(NC(=O)c2cc3ccccc3cc2O)cc1Cl,.,.,-9.2*,.,.,.
CCOc1ccc2cc(S(=O)(=O)n3ccnc3C)ccc2c1,i,i,i,i,-3,-3.6
CN(c1ccc(OCC(=O)OCC(=O)Nc2ccc([N+](=O)[O-])cc2)cc1)S(=O)(=O)c1cccs1,.,.,i,.,.,.
CCOCCCNCc1ccc(OCc2ccccc2Cl)cc1,i,i,i,i,-6,-4.3*
Cc1ccc(C(=O)N(C)CC(=O)Nc2ccc(Cl)c(C(F)(F)F)c2)cc1S(=O)(=O)N1CCCCC1,.,.,-11*,.,.,.
Cc1c(CCOC(=O)c2cccc([N+](=O)[O-])c2)sc[n+]1CC(=O)c1ccccc1,i,i,i,i,-14,-1.6
